# Results of several laboratories.
# TNIK: TRAF2 and NCK-interacting protein kinase (TNIK, Homo sapiens, UniProt Q9UKE5)
# CASP9: Caspase-9 (CASP9, Homo sapiens, UniProt P55211)
# MMP1: Interstitial collagenase (MMP1, Homo sapiens, UniProt P03956)
# SLC5A7: High affinity choline transporter 1 (SLC5A7, Homo sapiens, UniProt Q9GZV3)
SMILES,target,test,setting,inhibition
Cn1cc(-c2cccc(N3CCc4c(sc5c4CC(C)(C)C5)C3=O)c2CO)cc(Nc2ccncn2)c1=O,"Eukaryotic elongation factor 2 kinase (EEF2K, Homo sapiens, UniProt O00418)","enzyme activity, inhibitor",1 µM,2%
CN(C)C(=O)COC(=O)Cc1ccc(OC(=O)c2ccc(NC(=N)N)cc2)cc1,"Ubiquitin carboxyl-terminal hydrolase 7 (USP7, Homo sapiens, UniProt Q93009)","enzyme activity, inhibitor",10 µM,0%
COc1cc(Nc2ncc(F)c(Nc3ccc4c(n3)NC(=O)C(C)(C)O4)n2)cc(OC)c1OC,TNIK,binding,10 µM,56%
N=C(N)c1ccc2cc(OC(=O)c3ccc(N=C(N)N)cc3)ccc2c1,CASP9,"enzyme activity, inhibitor",10 µM,0%
C[C@H](C(=O)N[C@H]1COc2ccccc2[C@@H]1S(C)(=O)=O)c1ccc(F)cc1,MMP1,"enzyme activity, inhibitor",10 µM,13%
COCc1c(-c2cc3cc(C)cc(OC)c3s2)c2c(N)ncnn2c1CN1CCNC(=O)C1,"Calcium-dependent protein kinase 1 (CDPK1, Plasmodium falciparum, UniProt P62344)","cell-free assay, competition with immobilised ligand",1 µM,93.3%
C#Cc1n[nH]c2c(-c3cn([C@@H](C)c4ccccc4)c(=O)[nH]c3=O)cc(F)cc12,TNIK,"enzyme activity, inhibitor",0.1 µM,-0.3%
CN(CCN1CCC(OC(=O)Nc2ccccc2-c2ccccc2)CC1)C(=O)c1ccc(CN2CCC(C(N)=O)CC2)cc1,SLC5A7,"ligand displacement, radioligand",1 µM,-6%
COc1ccc(S(=O)(=O)N(CC(=O)NO)CC(C)C)cc1,MMP1,"enzyme activity, inhibitor",10 µM,77%
Cc1ncc(C)n2nc(/C=C/c3nc(N4CCCC4)cc(N4CCOCC4)n3)nc12,SLC5A7,ligand displacement,10 µM,14%
CCOC(=O)N1C[C@H]2C[C@@H]1C[C@@H]2c1ccc(-c2cc(C(=O)OCC(=O)N(C)C)cc3cc(-c4ccc(C(F)(F)F)cc4)ccc23)cc1,"P2Y purinoceptor 14 (P2RY14, Homo sapiens, UniProt Q15391)","cell-free assay, inhibitor",10 µM,12.2%
CCOC(=O)c1ccc(OC(=O)CCCCCNC(=N)N)cc1,MMP1,"enzyme activity, inhibitor",10 µM,2%
O=C(Nc1cccnn1)N1CCN([C@@H]2CCOc3cc(C(F)(F)F)ccc32)CC1,CASP9,cell-free assay,20 µM,-4%
C#Cc1n[nH]c2c(-c3cn([C@@H](C)c4ccccn4)c(=O)[nH]c3=O)cc(F)cc12,"TGF-beta receptor type-1 (TGFBR1, Homo sapiens, UniProt P36897)","enzyme activity, inhibitor",0.1 µM,1.5%
COC(=O)CC[C@H](NC(=O)[C@H](CC(C)C)NC(=O)OCc1ccccc1)C(=O)N[C@@H](Cc1cnc[nH]1)C(=O)N[C@@H](CC(=O)OC)C(=O)CF,CASP9,"enzyme activity, inhibitor",10 µM,86%
COc1ccc(S(=O)(=O)N2CCCCC2)cc1C,SLC5A7,"ligand displacement, radioligand",10 µM,< 30%
